SKKanGAS inh: SKKanGAS growth inhibition. S. pyogenes SKKanGAS, kanamycin growth, BacTiter-Glo, 6 h. actives 1.3% (n = 300,000). AID 1662. inhibition, % at 7.5 µM;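 active = mean replicate score, as percent of positive control median, at least 50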;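 also: strain carries kanamycin resistance gene driven by streptokinase promoter and grows in 40 µg/ml kanamycin; loss of luminescence reflects streptokinase promoter inhibition or plain growth inhibition; 0% = median of DMSO wells and 100% = positive control at its reference dose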
CSC inhib: cancer stem cell inhibition; actives 1.1% (n = 300,000); AID 2717; cancer stem cell-like cells viability, luminescence; inhibition, % at 7.5 µM; in the data active = inhibition above about 75%; tested in HMLE shEcad cells
Mdm2-MdmX inh: inhibitors of human Mdm2/MdmX interaction; O15151+Q00987; SaOS-2 split-luciferase Mdm2/MdmX complementation, luminescence; inhibition, % at 8 µM; actives 3% (n = 330,000);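 active = inhibition of at least 50% at 8 µM in the primary screen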
Target sequence (O15151 whole entry, looked up): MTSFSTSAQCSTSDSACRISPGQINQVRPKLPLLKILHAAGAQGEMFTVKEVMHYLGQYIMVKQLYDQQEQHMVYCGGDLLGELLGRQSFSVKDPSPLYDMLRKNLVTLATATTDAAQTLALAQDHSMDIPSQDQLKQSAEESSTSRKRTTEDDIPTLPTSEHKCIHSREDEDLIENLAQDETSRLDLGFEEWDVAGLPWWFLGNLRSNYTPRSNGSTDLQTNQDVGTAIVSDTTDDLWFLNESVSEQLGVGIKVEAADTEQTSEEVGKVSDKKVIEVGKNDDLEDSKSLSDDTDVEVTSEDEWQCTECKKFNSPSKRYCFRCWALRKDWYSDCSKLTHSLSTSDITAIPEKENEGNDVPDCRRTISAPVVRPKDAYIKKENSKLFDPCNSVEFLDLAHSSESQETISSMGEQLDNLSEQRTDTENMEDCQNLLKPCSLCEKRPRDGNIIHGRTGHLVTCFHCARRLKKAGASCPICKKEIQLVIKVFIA
Target sequence (Q00987 whole entry, looked up): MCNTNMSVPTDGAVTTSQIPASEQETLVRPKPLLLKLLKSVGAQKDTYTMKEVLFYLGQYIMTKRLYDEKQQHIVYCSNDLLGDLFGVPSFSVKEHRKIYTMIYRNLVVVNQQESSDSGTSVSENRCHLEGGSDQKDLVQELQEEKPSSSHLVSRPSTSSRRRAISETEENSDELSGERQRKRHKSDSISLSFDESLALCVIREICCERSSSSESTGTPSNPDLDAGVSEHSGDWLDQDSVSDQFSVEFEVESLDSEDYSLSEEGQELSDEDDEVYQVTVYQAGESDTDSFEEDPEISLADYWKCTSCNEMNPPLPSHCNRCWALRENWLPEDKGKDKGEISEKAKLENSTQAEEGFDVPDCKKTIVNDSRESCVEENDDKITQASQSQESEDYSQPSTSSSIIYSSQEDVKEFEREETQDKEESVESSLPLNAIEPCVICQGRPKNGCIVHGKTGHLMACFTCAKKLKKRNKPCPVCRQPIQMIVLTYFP
Beta cell apopt: beta cell apoptosis inhibition | protection from apoptosis, % (concentration not given with the values) | INS-1E cytokine-induced death, ATP luminescence, 48 h; percent of positive-control rescue, neutral wells zero | actives 0.8% (n = 300,000);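 active = Every replicate reaches about 75%, or at least half do and their mean reaches it too, limit read from the data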;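 also: 0% = cytokine-treated negative control wells and 100% = positive control rescue; higher means more ATP so stronger rescue from cytokine killing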
T cruzi repl: T. cruzi replication inhibition; AID 1885; T. cruzi beta-gal in NIH3T3, luminescence, 90 h; actives 1.4% (n = 300,000); inhibition, % (test concentration not listed);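 active = mean inhibition across valid replicates above about 55%, limit read from the data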;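 also: signal also drops with host cell toxicity which is not excluded here; 0% = plate median of DMSO wells and 100% = zero luminescence signal; higher percent means less beta-gal luminescence so fewer parasites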
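Material: NIH/3T3 host cells with β-galactosidase reporter T. cruzi; Input: 5,000 host fibroblasts per well; Medium: DMEM, 2% fetal bovine serum; Compound: 50 nL DMSO compound solution per well; Schedule: 3 h host attachment, then at least 90 h co-culture; Detection: luminescent β-galactosidase signal after 60 min lysis.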
L major viab: Leishmania major promastigote growth inhibition | inhibition, % at 10 µM | actives 9% (n = 200,000) | AID 1063 | Leishmania major promastigotes, resazurin fluorescence viability; in the data active = inhibition above about 50%;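 also: promastigotes grown with compound for 44 hours at 28 °C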
Mdm2 MdmX conf: confirmation of human Mdm2/MdmX interaction inhibitors | actives 55% (n = 10,000) | shares compounds with Mdm2-MdmX inh | inhibition, % at 8 µM | Mdm2-MdmX binding, luminescent assay | AID 489028; in the data active = inhibition above about 40%
Full FLuc ctr: inhibits full-length luciferase, flagging false Mdm2/MdmX hits; shares compounds with Mdm2-MdmX inh; SaOS-2 full-length luciferase counterscreen, luminescence; inhibition, % at 8 µM; actives 77% (n = 6,200);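 active = mean inhibition at 8 µM reaching about 37%, which flags the compound as non-specific, limit read from the data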;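 also: p53-null SaOS-2 cells with luciferase driven by a doxycycline-inducible promoter; compound on cells about two nights before reading with doxycycline added after day one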
Active calls of the source: *; / = no result shown. A selection: hits, their analogues and other compounds. The true share with any hit is near 9.4%.

SMILES	SKKanGAS inh	CSC inhib	Mdm2-MdmX inh	Beta cell apopt	T cruzi repl	L major viab	Mdm2 MdmX conf	Full FLuc ctr
C=C1C(=O)O[C@H]2[C@H]1[C@@H](O)CC(=C)[C@@H]1CC(=O)[C@@H](C)[C@H]21	3	34	61*	-24	-6	/	15	/
CCN(c1ccccc1)S(=O)(=O)c1cccc(C(=O)NCCN2CCOCC2)c1	/	-3	0	-3	/	/	/	/
COc1ccc(N(CC(=O)Nc2ccc(C)cc2)S(=O)(=O)c2c(C)noc2C)cc1	0	-6	2	0	1	/	/	/
Cc1nn(-c2ccccc2)c2nc(C(F)F)cc(C(F)F)c12	/	/	-14	0	/	/	/	/
O=C1c2ccccc2C(=O)C12OC(c1ccccc1)C1(C(=O)c3ccccc3C1=O)C2c1ccc([N+](=O)[O-])cc1 (centres undefined)	-5	15	14	6	14	-10	/	/
CCN1CCN(Cc2ccc(NC(=O)c3cc(NC(=O)c4cnnc5ccccc45)cc(OC)c3)cc2C(F)(F)F)CC1	6	2	52*	10	19	/	26	/
O=C(CSc1nc2c(sc3ccccc32)c(=O)n1CCCN1CCCC1)NCc1ccccc1	6	/	54*	/	7	99*	31	/
Cc1c(NC(=O)c2cc(-c3ccccc3)nc3ccccc23)c(=O)n(-c2ccccc2)n1C	/	-1	20	3	/	/	/	/
CCN1CCN(c2ccc(S(=O)(=O)N3CCCCC3)cc2NC(=O)c2ccc([N+](=O)[O-])s2)CC1	-2	34	71*	113*	55*	/	59*	82*
Cc1nn(Cc2nnc(SCC(=O)Nc3ccc(Cl)cc3)n2C)c(C)c1[N+](=O)[O-]	-8	1	-31	-6	18	/	/	/
C=CC[C@@H](CC(=O)N[C@H](CO)Cc1ccccc1)C(=O)N[C@H](COC(=O)[C@@H](CC=C)Cc1ccc(F)cc1)C(C)(C)C	/	5	37	1	/	/	/	/
CCOC(=O)Nc1nc(-c2ccccc2)c(C(=O)c2ccc(Cl)cc2)s1	36	81*	66*	19	22	4	60*	106*
CCN(CC)CCN(Cc1cc2ccc(C)c(C)c2[nH]c1=O)C(=S)NCc1ccco1	1	-2	88*	-5	44	32	54*	82*
CCOCCCN(C(=O)Cn1nnc(-c2ccc(C)o2)n1)C(C(=O)NC1CCCC1)c1ccc(C)o1 (centres undefined)	6	/	21	/	10	/	/	/
Cc1ccc(CNc2cc(-c3nn4c(C)nnc4s3)ccc2C)s1	-6	/	41	/	14	-1	/	/
COC(=O)c1cc(NC(=O)c2c(Cl)nc3sccn23)cc(C(=O)OC)c1	-3	2	68*	24	-8	0	13	/
Cc1ccc(OCC(=O)Nc2ccc3c(c2)OC(F)(F)O3)c([N+](=O)[O-])n1	0	5	-3	-4	-18	0	/	/
CN(CC(=O)Nc1cccc(F)c1)C(=O)c1cn(-c2ccccc2)nc1-c1cccs1	18	11	15	3	28	/	/	/
COc1cccc(NC(=O)CSC2=NN3CCCC(=O)N=C3S2)c1	0	-11	2	-1	-15	/	/	/
Cc1ccnc(NC(=S)N2CCN(c3cccc(C(F)(F)F)c3)CC2)c1	68*	48	75*	70	49	/	77*	46*
CCCCNC(=O)c1ccc2c(OCC)n(CCCC)nc2c1	0	-2	-20	2	-2	5	/	/
COc1ccc2cc(CN(CC3CCCO3)C(=S)Nc3ccccc3)c(=O)[nH]c2c1 (centres undefined)	7	6	52*	-1	17	26	51*	57*
C[C@@H]1[C@H]2[C@@H]3CC[C@@H](C3)[C@H]2CN[C@H]1c1cn(Cc2ccccc2)c2ccccc12	/	/	54*	/	/	/	31	/
COc1ccc(NC(=O)CSc2ccccc2)c(OC)c1	-4	-6	-32	6	-9	1	/	/
COc1ccccc1NC(=O)N(Cc1ccco1)Cc1cc2cc(C)cc(C)c2[nH]c1=O	22	0	53*	7	30	63*	37	/
SMILES	SKKanGAS inh	CSC inhib	Mdm2-MdmX inh	Beta cell apopt	T cruzi repl	L major viab	Mdm2 MdmX conf	Full FLuc ctr
CCOC(=O)CSC1=C(C#N)C(c2ccc(C)s2)CC(=O)N1 (centres undefined)	-11	/	61*	/	-43	11	62*	67*
CCOc1ccc(-n2nnc3c(=O)n(CC(=O)Nc4cc(C)on4)cnc32)cc1	6	-6	56*	7	-4	/	2	/
Cc1ccc(-c2nc(SCC(=O)Nc3cc(C)on3)c3c(=O)n(C)c(=O)n(C)c3n2)cc1	18	29	77*	-2	-47	/	18	/
Cc1cccn2c(=O)c3cc(C(=O)NCCC4=CCCCC4)n(C)c3nc12	6	-1	55*	2	0	/	12	/
COc1ccccc1NC(=S)NCCSc1ccc(Cl)cc1	7	3	16	-14	4	8	/	/
COC(=O)c1c(SCC(=O)Nc2ccc(C)c(C)c2)nc(=O)[nH]c1C	-1	-7	-34	-6	8	/	/	/
CS(=O)(=O)N1CCCC(C(=O)N2CCN(c3cccc(Cl)c3)CC2)C1 (centres undefined)	-8	3	-4	/	-13	-3	/	/
COc1cc(CNCc2ccccn2)ccc1OCC(N)=O	7	14	-10	-1	-4	-2	/	/
N/C(=N\OC(=O)c1cnn(-c2ccccc2)c1C(F)(F)F)c1cc(C(F)(F)F)cc(C(F)(F)F)c1	12	-18	52*	-2	-12	/	19	/
Cc1c(C=O)c(C=O)c(C)n1Cc1ccccc1	-4	44	86*	/	-19	4	86*	31
O=C(Nc1ccc(Cl)c(S(=O)(=O)N2CCOCC2)c1)[C@@H]1CCCN1C(=O)c1cccs1	/	/	16	-2	/	/	/	/
Cc1nnsc1C(=O)NNC(=O)c1cccc2ccccc12	-5	-8	23	-7	-10	/	/	/
CCOc1ccc(OCc2cccc(C(=O)O)c2)cc1	22	49	61*	13	-10	/	94*	7
CCC(=O)c1ccc(O)c(CC=C(C)C)c1	-2	/	57*	-11	4	14	44*	42*
Cc1ccc(-n2cc(CNCC3CC(=O)N(C4CC4)C3)c(-c3cccc(C)c3)n2)cc1 (centres undefined)	-4	-3	27	0	-6	20	/	/
C=CCNC(=S)N/N=C/c1cn(-c2ccccc2)nc1-c1ccc(OC)cc1	-3	-8	51*	4	-2	6	16	/
O=C(C[C@H]1C[C@H](C(=O)N2CCCCC2)[C@@]2(CCc3ccccc3)c3[nH]c4cc(-c5ccco5)ccc4c3CCN2C1=O)NCCC1=CCCCC1	/	/	39	/	/	/	/	/
CC(C)c1cc(C(=O)NC2CCCc3c2cnn3-c2ccccc2F)no1 (centres undefined)	1	3	90*	16	-10	/	77*	29
COc1ccc(-n2nnc3c(=O)n(CC(=O)Nc4ccc5c(c4)OCCO5)cnc32)cc1OC	27	-27	80*	10	-14	/	15	/

Screening data from PubChem BioAssay.
